In ChEMBL document CHEMBL3297709, “High affinity ligands and potent antagonists for the α1D-adrenergic receptor. Novel 3,8-disubstituted [1]benzothieno[3,2-d]pyrimidine derivatives” (Eur J Med Chem, 2014):

Key:
[1] = molecular target: T1, Alpha-1A adrenergic receptor (Homo sapiens, UniProt P35348); test: Displacement of [125I]BE2254 from human alpha1a receptor expressed in HEK293 cells; format: cell-based
T1 sequence (P35348 whole entry): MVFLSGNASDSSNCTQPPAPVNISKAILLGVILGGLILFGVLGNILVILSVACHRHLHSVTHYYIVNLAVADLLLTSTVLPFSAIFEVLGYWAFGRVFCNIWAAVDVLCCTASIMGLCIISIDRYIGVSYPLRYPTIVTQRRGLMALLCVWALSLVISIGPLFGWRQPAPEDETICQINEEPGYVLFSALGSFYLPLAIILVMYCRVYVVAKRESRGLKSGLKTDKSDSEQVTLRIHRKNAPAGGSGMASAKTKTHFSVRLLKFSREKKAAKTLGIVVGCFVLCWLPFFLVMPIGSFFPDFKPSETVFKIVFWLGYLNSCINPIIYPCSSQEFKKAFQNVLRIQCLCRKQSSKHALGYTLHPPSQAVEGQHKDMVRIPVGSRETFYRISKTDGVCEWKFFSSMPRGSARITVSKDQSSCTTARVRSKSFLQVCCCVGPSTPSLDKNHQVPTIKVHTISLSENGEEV
Outline: (§1)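 Membranes from HEK293 cells stably transfected with human α1A, α1B or α1D receptor cDNA, selected under 400 µg/mL geneticin. Competition against 50 pM [125I]BE2254; nonspecific binding defined with 10 µM phentolamine. Curves fitted by nonlinear regression. Mean ± SE of three experiments run in duplicate.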

[2] = molecular target: T2, Alpha-1B adrenergic receptor (Homo sapiens, UniProt P35368); test: Displacement of [125I]BE2254 from human alpha1b receptor expressed in HEK293 cells; format: cell-based; outline: as §1
T2 sequence (P35368 whole entry): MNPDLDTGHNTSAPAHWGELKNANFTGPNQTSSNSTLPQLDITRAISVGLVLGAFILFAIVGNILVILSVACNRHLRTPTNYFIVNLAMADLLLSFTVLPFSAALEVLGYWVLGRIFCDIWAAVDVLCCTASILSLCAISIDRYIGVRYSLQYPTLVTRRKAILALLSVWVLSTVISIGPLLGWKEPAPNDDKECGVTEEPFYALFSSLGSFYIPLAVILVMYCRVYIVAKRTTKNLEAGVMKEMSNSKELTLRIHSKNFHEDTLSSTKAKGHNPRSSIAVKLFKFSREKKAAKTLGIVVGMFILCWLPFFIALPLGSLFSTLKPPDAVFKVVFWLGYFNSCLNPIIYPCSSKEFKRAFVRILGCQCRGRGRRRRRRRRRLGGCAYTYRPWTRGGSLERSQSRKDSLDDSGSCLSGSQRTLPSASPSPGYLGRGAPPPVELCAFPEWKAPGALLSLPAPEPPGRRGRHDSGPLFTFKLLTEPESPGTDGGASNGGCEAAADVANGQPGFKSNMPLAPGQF

[3] = molecular target: T3, Alpha-1D adrenergic receptor (Homo sapiens, UniProt P25100); test: Displacement of [125I]BE2254 from human alpha1d receptor expressed in HEK293 cells; format: cell-based; outline: as §1
T3 sequence (P25100 whole entry): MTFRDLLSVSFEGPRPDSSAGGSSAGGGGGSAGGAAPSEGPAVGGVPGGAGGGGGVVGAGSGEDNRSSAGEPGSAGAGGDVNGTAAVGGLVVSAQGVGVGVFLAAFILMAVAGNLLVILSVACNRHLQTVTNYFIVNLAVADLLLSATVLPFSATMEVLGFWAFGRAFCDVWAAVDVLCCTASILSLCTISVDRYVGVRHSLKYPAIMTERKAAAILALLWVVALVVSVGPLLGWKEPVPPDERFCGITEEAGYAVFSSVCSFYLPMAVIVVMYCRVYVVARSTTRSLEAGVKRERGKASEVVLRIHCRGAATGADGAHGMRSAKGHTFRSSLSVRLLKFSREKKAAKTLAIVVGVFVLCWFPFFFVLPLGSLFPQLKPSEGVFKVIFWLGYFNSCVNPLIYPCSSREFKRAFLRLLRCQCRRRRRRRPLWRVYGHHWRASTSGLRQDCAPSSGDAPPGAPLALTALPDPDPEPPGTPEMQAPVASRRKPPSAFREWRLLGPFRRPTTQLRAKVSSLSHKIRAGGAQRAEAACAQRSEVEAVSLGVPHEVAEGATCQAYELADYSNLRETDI

[4] = molecular target: T4, Alpha-1A adrenergic receptor (Rattus norvegicus) (UniProt P43140); test: Antagonist activity at alpha1A adrenoceptor in Wistar rat vas deferens assessed as noradrenaline induced contractions
T4 sequence (whole entry): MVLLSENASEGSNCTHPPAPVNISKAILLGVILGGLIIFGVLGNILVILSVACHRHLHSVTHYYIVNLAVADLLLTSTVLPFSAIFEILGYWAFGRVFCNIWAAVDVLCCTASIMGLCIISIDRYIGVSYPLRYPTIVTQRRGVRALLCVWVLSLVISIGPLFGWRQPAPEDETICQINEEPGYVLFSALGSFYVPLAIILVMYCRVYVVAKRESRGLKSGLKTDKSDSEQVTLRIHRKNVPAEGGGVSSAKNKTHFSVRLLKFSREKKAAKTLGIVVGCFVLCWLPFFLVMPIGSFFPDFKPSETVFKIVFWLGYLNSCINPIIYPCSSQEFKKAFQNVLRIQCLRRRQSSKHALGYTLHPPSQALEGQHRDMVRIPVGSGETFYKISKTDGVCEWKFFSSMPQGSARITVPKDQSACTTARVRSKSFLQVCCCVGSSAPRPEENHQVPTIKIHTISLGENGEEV
Outline: (§2)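 Male Wistar rat (275-300 g) prostatic vas deferens in 20 mL organ bath, physiological salt solution, 37 °C, 5% CO2:95% O2, pH 7.4. Primed twice with 10 µM (-)-NA, 45 min wash/equilibration, then cumulative (-)-NA curve recorded isotonically. Antagonist incubated 30–60 min before repeat curve. pKb = log(DR-1) - log[B] from ED50 ratio; mean ± SE of 4–5 experiments.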

[5] = molecular target: T5, Alpha-1B adrenergic receptor (Rattus norvegicus) (UniProt P15823); test: Antagonist activity at alpha1B adrenoceptor in Wistar rat spleen assessed as phenylephrine induced contractions
T5 sequence (whole entry): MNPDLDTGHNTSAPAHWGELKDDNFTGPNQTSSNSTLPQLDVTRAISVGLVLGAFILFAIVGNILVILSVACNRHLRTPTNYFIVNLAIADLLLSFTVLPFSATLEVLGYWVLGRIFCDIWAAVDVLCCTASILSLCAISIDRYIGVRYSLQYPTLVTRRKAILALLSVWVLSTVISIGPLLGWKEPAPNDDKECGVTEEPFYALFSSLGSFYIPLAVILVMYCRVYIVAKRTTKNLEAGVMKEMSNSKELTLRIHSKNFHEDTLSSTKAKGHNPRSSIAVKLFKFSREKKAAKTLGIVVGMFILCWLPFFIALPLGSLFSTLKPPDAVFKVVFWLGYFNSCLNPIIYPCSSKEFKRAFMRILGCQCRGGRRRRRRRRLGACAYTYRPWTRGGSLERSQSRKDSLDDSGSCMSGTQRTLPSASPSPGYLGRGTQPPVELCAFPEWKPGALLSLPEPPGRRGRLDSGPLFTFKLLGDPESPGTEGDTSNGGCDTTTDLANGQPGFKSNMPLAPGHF
Outline: (§3)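 Wistar rat spleen strips under 1 g resting tension, equilibrated 2 h, with 4 µM (±)-propranolol to block β-adrenoceptors. Cumulative phenylephrine curves measured isometrically at 30 min intervals, first discarded, second as control. Antagonist incubated 30–60 min before repeat curve. pKb from ED50 dose ratio via pKb = log(DR-1) - log[B]; mean ± SE of 4–5 experiments.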

[6] = molecular target: T6, Alpha-1D adrenergic receptor (Rattus norvegicus) (UniProt P23944); test: Antagonist activity at alpha1D adrenoceptor in Wistar rat thoracic aorta assessed as noradrenaline induced contractions
T6 sequence (whole entry): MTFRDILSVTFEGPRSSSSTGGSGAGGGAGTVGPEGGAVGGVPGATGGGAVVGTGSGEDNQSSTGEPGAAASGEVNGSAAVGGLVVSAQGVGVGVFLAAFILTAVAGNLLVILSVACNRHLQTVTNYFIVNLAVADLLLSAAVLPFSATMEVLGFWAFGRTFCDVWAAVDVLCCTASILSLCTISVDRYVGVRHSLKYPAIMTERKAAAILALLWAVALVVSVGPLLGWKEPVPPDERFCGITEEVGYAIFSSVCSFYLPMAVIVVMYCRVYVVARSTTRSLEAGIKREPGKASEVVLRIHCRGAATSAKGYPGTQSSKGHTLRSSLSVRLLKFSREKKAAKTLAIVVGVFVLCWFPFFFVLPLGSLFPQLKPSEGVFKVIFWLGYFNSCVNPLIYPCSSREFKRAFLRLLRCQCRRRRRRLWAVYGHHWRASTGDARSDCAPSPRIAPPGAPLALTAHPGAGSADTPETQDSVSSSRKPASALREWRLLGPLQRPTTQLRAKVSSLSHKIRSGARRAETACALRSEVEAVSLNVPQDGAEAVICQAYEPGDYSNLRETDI
Outline: (§4)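 Endothelium-denuded helicoidal thoracic aorta strips (15 x 3 mm) from male Wistar rats, Krebs solution, 1 g tension, ≥2 h equilibration. Cumulative (-)-NA curves recorded isometrically at 1 h intervals, third as control. Antagonist equilibrated 60 min before fourth curve. NA solutions held 0.05% Na2S2O4. pKb = log(DR-1) - log[B]; mean ± SE of 4–5 experiments.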

[7] = molecular target: T4, Alpha-1A adrenergic receptor (Rattus norvegicus); test: Antagonist activity at alpha1A adrenoceptor in Wistar rat vas deferans assessed as decrease in noradrenaline induced contractions at 0.1 uM; design: scale not given: the % may be the effect or the level left; outline: as §2
[8] = molecular target: T5, Alpha-1B adrenergic receptor (Rattus norvegicus); test: Antagonist activity at alpha1B adrenoceptor in Wistar rat spleen assessed as decrease in phenylephrine induced contractions at 0.1 uM; design: scale not given: the % may be the effect or the level left; outline: as §3
[9] = molecular target: T6, Alpha-1D adrenergic receptor (Rattus norvegicus); test: Antagonist activity at alpha1D adrenoceptor in Wistar rat thoracic aorta assessed as decrease in noradrenaline induced contractions at 0.1 uM; design: scale not given: the % may be the effect or the level left; outline: as §4

Ki [1] | Ki [2] | Ki [3] | pKb [4] | pKb [5] | pKb [6] | Activity [7] | Activity [8] | Activity [9] | Structure (SMILES)
6.92 nM | 7.41 nM | 4.07 nM | – | – | – | – | – | – | COc1ccccc1N1CCN(CCn2c(=O)[nH]c3c(sc4ccc(NC(=O)CCCN(C)Cc5ccccc5)cc43)c2=O)CC1
5.25 nM | 36.3 nM | 1.17 nM | – | – | – | – | – | – | COc1ccccc1N1CCN(CCn2c(=O)[nH]c3c(sc4ccc(NC(=O)CCCCc5ccccc5)cc43)c2=O)CC1
0.933 nM | 1.91 nM | 0.0562 nM | 7.82 | 7.77 | 9.15 | 90% | 100% | 100% | COc1ccccc1N1CCN(CCn2c(=O)[nH]c3c(sc4ccc(NC(=O)CCCC(=O)N(C)Cc5ccccc5)cc43)c2=O)CC1
1.1 nM | 2.69 nM | 0.372 nM | – | – | – | – | – | – | COc1ccccc1N1CCN(CCn2c(=O)[nH]c3c(sc4ccc(NC(=O)CCC(=O)NCc5ccccc5)cc43)c2=O)CC1
1.1 nM | 10 nM | 0.575 nM | – | – | – | – | – | – | COc1ccccc1N1CCN(CCn2c(=O)[nH]c3c(sc4ccc(NC(=O)c5ccccc5)cc43)c2=O)CC1
0.912 nM | 6.46 nM | 0.759 nM | – | – | – | – | – | – | COc1ccccc1N1CCN(CCn2c(C)nc3c(sc4ccc(NC(=O)CCCC(=O)NCCc5ccccc5)cc43)c2=O)CC1
3.89 nM | 38.9 nM | 5.01 nM | – | – | – | – | – | – | COc1ccccc1N1CCN(CCn2c(C)nc3c(sc4ccc(NC(=O)c5ccccc5)cc43)c2=O)CC1
3.55 nM | 19.1 nM | 5.5 nM | – | – | – | – | – | – | COc1ccccc1N1CCN(CCn2c(C)nc3c(sc4ccc(NC(=O)CCCC(=O)NCc5ccccc5)cc43)c2=O)CC1
7.08 nM | 33.9 nM | 3.24 nM | – | – | – | – | – | – | COc1ccccc1N1CCN(CCn2c(=O)[nH]c3c(sc4ccc(NC(=O)CCCc5ccccc5)cc43)c2=O)CC1

More lines, now with the values behind:

Structure (SMILES) | Ki [1] | Ki [2] | Ki [3] | pKb [4] | pKb [5] | pKb [6] | Activity [7] | Activity [8] | Activity [9]
COc1ccccc1N1CCN(CCn2c(C)nc3c(sc4ccc(NC(=O)CCCNC(=O)Cc5ccccc5)cc43)c2=O)CC1 | 1 nM | 7.59 nM | 2.29 nM | – | – | – | – | – | –
COc1ccccc1N1CCN(CCn2c(=O)[nH]c3c(sc4ccc(NC(=O)CCCC(=O)NCc5ccccc5)cc43)c2=O)CC1 | 0.324 nM | 0.832 nM | 0.141 nM | 7.7 | 7.94 | 8.64 | 100% | 100% | 100%
COc1ccccc1N1CCN(CCn2c(=O)[nH]c3c(sc4ccc(NC(=O)CCCC(=O)NCCc5ccccc5)cc43)c2=O)CC1 | 1.62 nM | 6.46 nM | 1 nM | – | – | – | – | – | –
COc1ccccc1N1CCN(CCn2c(=O)[nH]c3c(sc4ccc(NC(=O)Cc5ccccc5)cc43)c2=O)CC1 | 1.48 nM | 28.2 nM | 0.912 nM | – | – | – | – | – | –
COc1ccccc1N1CCN(CCn2c(C)nc3c(sc4ccc(NC(=O)Cc5ccccc5)cc43)c2=O)CC1 | 3.39 nM | 30.2 nM | 3.31 nM | – | – | – | – | – | –
COc1ccccc1N1CCN(CCn2c(=O)[nH]c3c(sc4ccc(NC(=O)CCCN(C)C)cc43)c2=O)CC1 | 1.7 nM | 1.66 nM | 1.66 nM | – | – | – | – | – | –
COc1ccccc1N1CCN(CCn2c(=O)[nH]c3c(sc4ccccc43)c2=O)CC1 | – | – | – | 8.61 | 8.44 | 8.89 | – | – | –
